From PubChem
ABCB6 inh 2 = blocks the human ABCB6 transporter; Q9NP58; K562-ABCB6 porphyrin accumulation, flow cytometry, 1 h; active compounds read low; fluorescence ratio to DMSO, % at 10 µM; actives 0.19% (n = 360,000); AID 602162;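 active = fluorescence ratio to DMSO below 75%, the collection mean minus 3 SD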;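 note: signal is porphyrin accumulated inside mitochondria; lower ratio means ABCB6 inhibition with less porphyrin fluorescence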
Target sequence (Q9NP58 whole entry, looked up): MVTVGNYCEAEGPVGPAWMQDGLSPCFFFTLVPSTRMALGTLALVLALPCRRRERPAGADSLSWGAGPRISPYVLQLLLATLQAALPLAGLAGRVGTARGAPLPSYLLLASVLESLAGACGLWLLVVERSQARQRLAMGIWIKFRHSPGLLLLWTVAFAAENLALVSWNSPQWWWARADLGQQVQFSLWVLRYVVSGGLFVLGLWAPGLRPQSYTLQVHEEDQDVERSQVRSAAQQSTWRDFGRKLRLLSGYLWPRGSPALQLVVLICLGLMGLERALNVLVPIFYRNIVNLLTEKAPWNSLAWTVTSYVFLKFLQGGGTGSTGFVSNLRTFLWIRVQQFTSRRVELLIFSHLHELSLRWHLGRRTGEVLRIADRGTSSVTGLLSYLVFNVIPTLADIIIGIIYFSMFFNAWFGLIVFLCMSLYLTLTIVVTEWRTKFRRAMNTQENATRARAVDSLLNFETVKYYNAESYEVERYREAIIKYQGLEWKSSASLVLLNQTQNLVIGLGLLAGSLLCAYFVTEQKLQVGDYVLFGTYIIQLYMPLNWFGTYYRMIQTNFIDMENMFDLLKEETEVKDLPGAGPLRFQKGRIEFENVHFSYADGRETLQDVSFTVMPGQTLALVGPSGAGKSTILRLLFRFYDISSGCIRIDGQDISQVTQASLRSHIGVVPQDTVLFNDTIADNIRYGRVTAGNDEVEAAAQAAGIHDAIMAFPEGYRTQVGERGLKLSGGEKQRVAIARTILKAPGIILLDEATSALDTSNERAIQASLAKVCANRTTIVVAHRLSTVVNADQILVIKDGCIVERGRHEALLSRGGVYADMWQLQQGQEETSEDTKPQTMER
Exocytosis inh = blocks lytic granule exocytosis; TALL-104 LAMP-1 surface exposure, flow cytometry; cells stimulated with thapsigargin and PMA; inhibition, % at 10 µM; actives 0.66% (n = 360,000);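 active = inhibition above about 55%, limit read from the data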
MC4R barr agon = human MC4R agonism via beta-arrestin. activation, % at 8.9 µM. P32245. AID 540308. U2OS MC4R beta-arrestin complementation, luminescence; percent of melanotan II response, DMSO zero. actives 0.98% (n = 360,000);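 active = activation above a per-plate cutoff, the mean activation of sample wells on that plate plus 3 SD, cut at about 8% in these data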
hiPSC survival = increases survival of single human iPS cells; hiPSC single-cell survival, ATPlite luminescence; 100% = ROCK inhibitor wells, 0% = DMSO; actives 0.044% (n = 360,000); survival enhancement, % at 20 µM; AID 602274; in the data active = survival enhancement above about 18%;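 note: cells exposed to compounds for 16 hours before the ATP read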
MC4R antag cAMP = human MC4R antagonism in cAMP assay. MC4R-expressing cells, MTII-stimulated cAMP, LANCE TR-FRET. P32245. actives 0.48% (n = 360,000). AID 540295. inhibition, % at 6.5 µM;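 active = inhibition above its plate's cutoff, the mean of tested wells on that plate plus 3 SD, cut at about 29% in these data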
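System: U2OS-MC4R stable cell line; Technique: Eu-cAMP/anti-cAMP TR-FRET, emission 671 nm; Repeats: single well per compound; Also added: Melanotan II; Dosing: one concentration, 6.5 µM nominal; Schedule: 30-min compound, 1-h challenge, 1-h detection, room temperature.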
TbMetRS inhib = blocks T. brucei methionyl-tRNA synthetase activity. purified T. brucei MetRS, ATP depletion, Kinase-Glo luminescence. inhibition, % at 11.9 µM. actives 0.4% (n = 360,000);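 active = inhibition above a per-plate cutoff of the control wells' mean inhibition plus 3 SD, cut at about 5.5% in these data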
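System: purified T. brucei MetRS enzyme / Detection: Kinase-Glo luciferase luminescence reporting remaining unconsumed ATP / Medium: HEPES buffer with MgCl2, KCl, DTT, spermine, BSA, pyrophosphatase / Replication: singlicate, one well per compound / Evaluation: percent inhibition relative to median high and low control wells / Schedule: 2 h aminoacylation at 25 °C after 15 min preincubation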
Numbers stand for hits. Rows were chosen to be rich in hits. Some 2.6% of all compounds tested hit in one or more screens of this group.

Cn1cccc1/C=C1/C(=O)NC(=S)N(Cc2ccc(F)cc2)C1=O was read as ABCB6 inh 2 inactive, Exocytosis inh 58, MC4R barr agon inactive, hiPSC survival inactive, MC4R antag cAMP inactive and TbMetRS inhib inactive.
`CC(=O)OC1CC2(O)C3CCC4CC(O)CCC4(C)C3CCC2(C)C1C1=CC(=O)OC1` (stereo not drawn) gave ABCB6 inh 2 inactive, Exocytosis inh inactive, MC4R barr agon 17, hiPSC survival inactive, MC4R antag cAMP inactive and TbMetRS inhib inactive.
`Cn1cccc1/C=C1/C(=O)NC(=O)N(Cc2ccc(F)cc2)C1=O` gave ABCB6 inh 2 inactive, Exocytosis inh inactive, MC4R barr agon inactive, hiPSC survival inactive, MC4R antag cAMP inactive and TbMetRS inhib inactive.
Screening CN1C2CCC1/C(=C/c1ccccn1)C(=O)/C2=C\c1ccccn1 returned ABCB6 inh 2 inactive, Exocytosis inh 64, MC4R barr agon inactive, hiPSC survival 34, MC4R antag cAMP inactive and TbMetRS inhib inactive.
For CCN(C(=O)COC(=O)C(O)(c1ccccc1)c1ccccc1)c1c(N)n(Cc2ccccc2)c(=O)[nH]c1=O the results were ABCB6 inh 2 inactive, Exocytosis inh inactive, MC4R barr agon inactive, hiPSC survival inactive, MC4R antag cAMP inactive and TbMetRS inhib inactive.
For Cc1cc2c(C(C)C)c(O)c(O)c(C=O)c2c(O)c1-c1c(C)cc2c(C(C)C)c(O)c(O)c(C=O)c2c1O the results were ABCB6 inh 2 inactive, Exocytosis inh inactive, MC4R barr agon 9.5, hiPSC survival inactive, MC4R antag cAMP inactive and TbMetRS inhib inactive.
`CC(=O)OC1CC(OC2C(O)CC(OC3C(O)CC(OC4CCC5(C)C(CCC6C5CCC5(C)C(C7=CC(=O)OC7)C(O)CC65O)C4)OC3C)OC2C)OC(C)C1OC1OC(CO)C(O)C(O)C1O` (stereo not drawn) gave ABCB6 inh 2 inactive, Exocytosis inh inactive, MC4R barr agon 15, hiPSC survival inactive, MC4R antag cAMP inactive and TbMetRS inhib inactive.
Screening O=C1NC(=S)NC(=O)C1=Cc1ccc(Br)s1 returned ABCB6 inh 2 inactive, Exocytosis inh 72, MC4R barr agon inactive, hiPSC survival inactive, MC4R antag cAMP inactive and TbMetRS inhib inactive.
For CC1OC(OC2C(O)CC(OC3C(O)CC(OC4CCC5(C)C(CCC6C5CCC5(C)C(C7=CC(=O)OC7)C(O)CC65O)C4)OC3C)OC2C)CC(O)C1O (stereo not drawn) the results were ABCB6 inh 2 inactive, Exocytosis inh inactive, MC4R barr agon 27, hiPSC survival inactive, MC4R antag cAMP inactive and TbMetRS inhib inactive.
Cc1ccc(-c2nc3ccccc3c(=O)n2-c2nccs2)cc1 was read as ABCB6 inh 2 inactive, Exocytosis inh inactive, MC4R barr agon 9.2, hiPSC survival inactive, MC4R antag cAMP inactive and TbMetRS inhib inactive.
CN1CCc2cc3c(c4c2C1Cc1ccccc1-4)OCO3 (stereo not drawn) was read as ABCB6 inh 2 inactive, Exocytosis inh 80, MC4R barr agon inactive, hiPSC survival inactive, MC4R antag cAMP inactive and TbMetRS inhib inactive.
For CN1C(=O)/C(=C\c2ccc(Br)s2)C(=O)NC1=S the results were ABCB6 inh 2 inactive, Exocytosis inh inactive, MC4R barr agon inactive, hiPSC survival inactive, MC4R antag cAMP inactive and TbMetRS inhib inactive.
Screening O=C1NC(=S)N(c2ccccc2F)C(=O)/C1=C\c1cccs1 returned ABCB6 inh 2 inactive, Exocytosis inh 76, MC4R barr agon inactive, hiPSC survival inactive, MC4R antag cAMP inactive and TbMetRS inhib inactive.
Screening O=C1NC(=O)C(=Cc2cccs2)C(=O)N1 returned ABCB6 inh 2 inactive, Exocytosis inh inactive, MC4R barr agon inactive, hiPSC survival inactive, MC4R antag cAMP inactive and TbMetRS inhib inactive.
For COc1cc2c(cc1O)C[C@H]1c3c(cc(O)c(OC)c3-2)CCN1C the results were ABCB6 inh 2 inactive, Exocytosis inh inactive, MC4R barr agon inactive, hiPSC survival inactive, MC4R antag cAMP inactive and TbMetRS inhib inactive.
CN1CCc2cc(O)cc3c2[C@H]1Cc1ccc(O)c(O)c1-3 was read as ABCB6 inh 2 inactive, Exocytosis inh 60, MC4R barr agon inactive, hiPSC survival inactive, MC4R antag cAMP inactive and TbMetRS inhib inactive.
Screening CC(C)CN1Cc2cc(-c3ccccc3)ccc2-n2nncc2C1 returned ABCB6 inh 2 inactive, Exocytosis inh inactive, hiPSC survival inactive and TbMetRS inhib inactive.
